≈ marks a conversion by molar mass, not a printed value.
Experiments:
Plasmodium falciparum [1] = assay: Antimalarial activity against chloroquine-resistant Plasmodium falciparum K1; type: functional, organism-based
Procedure, shortened: (§1)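 IC50 (ng/mL) against P. falciparum blood stages, K1 (chloroquine-resistant) and NF54 (chloroquine-sensitive), reported as the mean of n = 2-3 determinations; individual measurements generally within 50% of each other.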

Plasmodium falciparum [2] = assay: Antimalarial activity against chloroquine-sensitive Plasmodium falciparum NF54; type: functional, organism-based; procedure, shortened: as §1
Plasmodium berghei = assay: Antimalarial activity as reduced parasitaemia against Plasmodium berghei infected NMRI mice (Mus musculus) at 100 mg/kg peroral dose 3 days post-infection; type: functional; parameters: scale not given: the % may be the effect or the level left; details: route oral
Procedure, shortened: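 Groups of three NMRI mice infected with P. berghei were dosed orally 1 day after infection with 100 mg/kg, dissolved or suspended in 3% ethanol/7% Tween-80 vehicle. Percent reduction in parasitemia was read on day 3 post-infection against an untreated control group; individual measurements generally within 10%.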

Plasmodium falciparum [3] = assay: Antimalarial activity against Plasmodium falciparum; type: functional, organism-based
Procedure, shortened: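 In vitro assay against chloroquine-resistant K1 and chloroquine-sensitive NF54 strains of P. falciparum. IC50 is reported in ng/mL as the mean of 2-3 determinations per strain, and individual measurements generally differed by less than 50%.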

| IC50 (Plasmodium falciparum [3]) [µg/mL] | Structure (SMILES) | IC50 (Plasmodium falciparum [1]) [µg/mL] | IC50 (Plasmodium falciparum [2]) [µg/mL] | Activity (Plasmodium berghei) [%] |
| --- | --- | --- | --- | --- |
| – | CC1(CCCO)CC2(CCCCC2)OO1 (stereo not drawn) | 0.05 (≈ 0.233 µM) | 0.08 (≈ 0.373 µM) | 0 |
| – | CCCC1(CCC)CC2(OO1)C1CC3CC(C1)CC2C3 (stereo not drawn) | 0.12 (≈ 0.431 µM) | 0.12 (≈ 0.431 µM) | 6 |
| – | C1CCC2(CC1)CC1(CCCC1)OO2 | 0.041 (≈ 0.209 µM) | 0.062 (≈ 0.316 µM) | 0 |
| – | CC(C)(C)C1CCC2(CC1)CC1(CCCC1)OO2 (stereo not drawn) | 0.13 (≈ 0.515 µM) | 0.18 (≈ 0.713 µM) | 45 |
| – | c1ccc(C2CCC3(CC2)CC2(OO3)C3CC4CC(C3)CC2C4)cc1 (stereo not drawn) | > 1 | > 1 | 0 |
| – | C1CCC2(CC1)CC1(OO2)C2CC3CC(C2)CC1C3 (stereo not drawn) | 0.77 (≈ 2.93 µM) | 0.66 (≈ 2.52 µM) | 0 |
| – | CCOC(=O)CCC1(C)CC2(CCCCC2)OO1 (stereo not drawn) | 0.048 (≈ 0.187 µM) | 0.081 (≈ 0.316 µM) | 18 |
| – | C1CCC2(CC1)CC1(CCCCC1)OO2 | 0.041 (≈ 0.195 µM) | 0.11 (≈ 0.523 µM) | 0 |
| – | c1ccc(C2CCC3(CC2)CC2(CCCCC2)OO3)cc1 (stereo not drawn) | 0.041 (≈ 0.143 µM) | 0.093 (≈ 0.325 µM) | 84 |
| – | CCCC1(CCC)CC2(CCCCC2)OO1 | 0.23 (≈ 1.02 µM) | 0.36 (≈ 1.59 µM) | 0 |
| – | CC1(CCC(=O)O)CC2(CCCCC2)OO1 (stereo not drawn) | > 1 | > 1 | 0 |
| > 1 | OC1(CC2(O)C3CC4CC(C3)CC2C4)CCCCC1 (stereo not drawn) | – | – | – |
| – | c1ccc(C2CC3(CCCCC3)OO2)cc1 (stereo not drawn) | 0.44 (≈ 2.02 µM) | 0.66 (≈ 3.02 µM) | 0 |
| – | CC(C)(C)C1CCC2(CC1)CC1(CCCCC1)OO2 (stereo not drawn) | 0.063 (≈ 0.236 µM) | 0.12 (≈ 0.45 µM) | 30 |
| – | c1ccc(C2CCC3(CC2)CC2(CCCC2)OO3)cc1 (stereo not drawn) | 0.038 (≈ 0.14 µM) | 0.083 (≈ 0.305 µM) | 49 |

— ChEMBL document CHEMBL1138250, “Spiro- and dispiro-1,2-dioxolanes: contribution of iron(II)-mediated one-electron vs two-electron reduction to the activity of antimalarial peroxides” (J Med Chem, 2007)
